{"source": "paper PMC3180640", "about": "(Frontiers in Pharmacology, 2011)", "key": {"[1]": {"biological_target": "T1, human wt-CFTR (Homo sapiens, UniProt P13569)", "T1 sequence (P13569 whole entry)": "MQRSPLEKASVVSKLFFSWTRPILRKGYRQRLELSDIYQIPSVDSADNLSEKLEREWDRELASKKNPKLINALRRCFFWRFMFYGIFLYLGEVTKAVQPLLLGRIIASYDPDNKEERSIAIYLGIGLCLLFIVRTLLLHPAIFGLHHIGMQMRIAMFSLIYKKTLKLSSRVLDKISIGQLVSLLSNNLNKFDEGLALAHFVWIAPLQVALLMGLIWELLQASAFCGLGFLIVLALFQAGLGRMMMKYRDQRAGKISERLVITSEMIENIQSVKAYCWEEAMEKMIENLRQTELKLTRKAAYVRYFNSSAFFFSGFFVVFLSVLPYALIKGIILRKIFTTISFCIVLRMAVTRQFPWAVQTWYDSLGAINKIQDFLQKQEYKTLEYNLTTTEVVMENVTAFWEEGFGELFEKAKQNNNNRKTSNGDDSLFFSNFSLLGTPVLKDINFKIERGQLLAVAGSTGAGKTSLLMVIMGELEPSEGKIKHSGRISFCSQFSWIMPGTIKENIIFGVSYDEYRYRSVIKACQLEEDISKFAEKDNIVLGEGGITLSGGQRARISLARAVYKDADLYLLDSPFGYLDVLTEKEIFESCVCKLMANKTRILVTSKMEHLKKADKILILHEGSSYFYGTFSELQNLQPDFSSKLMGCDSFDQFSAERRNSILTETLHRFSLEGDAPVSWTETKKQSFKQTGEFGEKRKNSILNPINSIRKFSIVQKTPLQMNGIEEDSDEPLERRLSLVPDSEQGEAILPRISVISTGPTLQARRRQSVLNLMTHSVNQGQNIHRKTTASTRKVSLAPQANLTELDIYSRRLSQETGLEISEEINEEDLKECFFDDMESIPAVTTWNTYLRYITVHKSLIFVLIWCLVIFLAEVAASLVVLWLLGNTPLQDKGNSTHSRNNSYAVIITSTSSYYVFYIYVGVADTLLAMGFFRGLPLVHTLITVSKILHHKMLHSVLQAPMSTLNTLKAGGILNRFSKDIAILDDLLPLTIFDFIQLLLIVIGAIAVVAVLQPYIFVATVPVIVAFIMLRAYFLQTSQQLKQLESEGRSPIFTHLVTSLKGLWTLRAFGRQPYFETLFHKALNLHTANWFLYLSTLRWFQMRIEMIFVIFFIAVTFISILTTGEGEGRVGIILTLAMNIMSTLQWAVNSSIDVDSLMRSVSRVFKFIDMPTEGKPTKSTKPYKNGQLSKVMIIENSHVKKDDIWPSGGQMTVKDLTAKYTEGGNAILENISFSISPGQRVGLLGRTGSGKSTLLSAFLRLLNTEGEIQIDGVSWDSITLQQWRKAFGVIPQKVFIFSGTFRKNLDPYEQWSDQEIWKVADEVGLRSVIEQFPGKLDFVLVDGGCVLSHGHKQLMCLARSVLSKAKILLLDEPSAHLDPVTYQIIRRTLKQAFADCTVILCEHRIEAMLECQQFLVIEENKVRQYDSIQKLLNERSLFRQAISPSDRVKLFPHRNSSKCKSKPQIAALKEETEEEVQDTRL", "type": "cell-based"}, "[2]": {"tested_on": "rat colonic mucosa", "test": "Short-circuit current assay on rat colonic mucosa", "conditions": "rat distal colonic mucosa"}, "[3]": {"biological_target": "T1, human wt-CFTR", "test": "Fluorescence assay of CFTR channel function", "type": "cell-based", "conditions": "FRT cells expressing wild-type CFTR, in the presence of 0.1 μmol/L forskolin"}, "[4]": {"tested_on": "mouse tracheal submucosal glands", "test": "Measurement of individual submucosal gland fluid secretion in mouse trachea", "conditions": "10 μmol/L osthole in serosal bathing solution", "summary_of_the_method": "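Cranial segment of freshly excised mouse trachea mounted on a sponge, soaked in Krebs–Henseleit solution, mucosal side up in a humidified 5% CO2/95% air chamber at 37°C. Mucosa cleared with saline, nitrogen-dried, then covered with saline-saturated oil. Some tissues pre-incubated 30 min with 20 μmol/L CFTRinh-172. Gland droplets imaged by reflected-light microscopy after stimulation; secretion rate computed from droplet diameter assuming hemispherical shape.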"}, "[5]": {"tested_on": "ΔF508-CFTR", "test": "Potentiation of ΔF508-CFTR", "type": "cell-based", "conditions": "ΔF508-CFTR versus wt-CFTR"}, "[6]": {"biological_target": "ΔF508-CFTR", "conditions": "read-out: affinity in potentiating ΔF508-CFTR; ref Xu et al., 2008; cited from earlier work"}}}
{"smiles": "O=C(O)c1ccc(/C=C2\\SC(=S)N(c3cccc(C(F)(F)F)c3)C2=O)cc1", "note": "[CFTRinh-172, reference compound]", "values": [{"measurement": "block of coumarin-stimulated Cl− current", "setting": "[1]; CFTRinh-172 at 20 μmol/L", "result": "completely blocked the activations"}, {"measurement": "effect on osthole-stimulated chloride secretion", "setting": "[2]", "result": "completely abolished the osthole-stimulated chloride secretion"}]}
{"smiles": "CC(C)=CCOc1c2occc2cc2ccc(=O)oc12", "note": "[imperatorin]", "values": [{"measurement": "stimulation of wt-CFTR-mediated I− influx", "setting": "[3]", "result": "stimulated wt-CFTR-mediated I^− influx in a concentration-dependent way"}]}
{"smiles": "O=c1ccc2ccc3occc3c2o1", "note": "[isopsoralen]", "values": [{"measurement": "stimulation of wt-CFTR-mediated I− influx", "setting": "[3]", "result": "stimulated wt-CFTR-mediated I^− influx in a concentration-dependent way"}]}
{"smiles": "COc1ccc2ccc(=O)oc2c1CC=C(C)C", "note": "[osthole]", "values": [{"measurement": "stimulation of wt-CFTR-mediated I− influx", "setting": "[3]", "result": "stimulated wt-CFTR-mediated I^− influx in a concentration-dependent way"}, {"measurement": "Kd", "setting": "[1]", "result": "< 0.05", "unit": "µM"}, {"measurement": "increase of fluid secretion rate compared to the saline control", "setting": "[4]", "result": 3.34, "unit": "fold"}, {"measurement": "affinity in potentiating ΔF508-CFTR lower than in activating wt-CFTR", "setting": "[5]", "result": "> 200", "unit": "fold"}, {"measurement": "Kd", "setting": "[6]", "result": "~10", "unit": "µM"}]}
{"smiles": "COc1cc2ccc(=O)oc2cc1OC", "note": "[scoparone]", "values": [{"measurement": "stimulation of wt-CFTR-mediated I− influx", "setting": "[3]", "result": "stimulated wt-CFTR-mediated I^− influx in a concentration-dependent way"}]}
